Results on 13 molecules are retold here after ChEMBL document CHEMBL1122960, “Acyclic analogues of 2'-deoxynucleosides related to 9-[(1,3-dihydroxy-2-propoxy)methyl]guanine as potential antiviral agents” (1985).

What all share (type): functional
The subject of assay [1] is Vero. Kind of assay: Antiviral activity was determined in plaque reduction assay in vero cells against HSV-1 F strain. The settings on record: Chlorocebus sabaeus, read-out: ID50 (the source's name). In outline: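 Vero cells were infected with HSV-1 (F strain) and then treated with the nucleoside analogue. ID50 is the dose giving a 50% reduction in plaque number relative to untreated controls.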

Assay [2] has as its system Mus musculus. Kind of assay: Effect of oral treatment on HSV-2 encephalitis infection in mice and survivors/total was reported at a dose 5 mg/kg; 8/20. In short, it runs like this:
(§1)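 Female Swiss-Webster mice, about 20 g, were infected intraperitoneally with 5 × 10⁴ PFU HSV-2 (strain G), roughly ten LD50. Drug was given orally once daily for 4 days, beginning 24 h after infection, with a placebo group included. Read-outs were survivors/total and mean survival time in days.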

In assay [3] the test system is Mus musculus. Kind of assay: Effect of oral treatment on HSV-2 encephalitis infection in mice and survivors/total was reported at a dose 20 mg/kg; 8/20. In outline:
as §1

Assay [4] relates to Mus musculus. As to the kind of experiment: Effect of oral treatment on HSV-2 encephalitis infection in mice and mean survival time was reported at a dose 20 mg/kg. In short, it runs like this: as §1
The test system of assay [5] is Mus musculus. As to the kind of experiment: Effect of oral treatment on HSV-2 encephalitis infection in mice and mean survival time was reported at a dose 10 mg/kg. In outline:
as §1

The test system of assay [6] is Mus musculus. As to the kind of experiment: Effect of oral treatment on HSV-2 encephalitis infection in mice and mean survival time was reported at a dose 5 mg/kg. In short, it runs like this: as §1
Assay [7] concerns Mus musculus. As to the kind of experiment: Effect of oral treatment on HSV-2 encephalitis infection in mice and survivors/total was reported at a dose 10 mg/kg; 5/20. In outline: as §1
Assay [8] deals with Mus musculus. Kind of assay: Effect of oral treatment on HSV-2 encephalitis infection in mice and survivors/total was reported at a dose 10 mg/kg; 4/20. In outline: as §1
Assay [9] has as its system Mus musculus. As to the kind of experiment: Effect of oral treatment on HSV-2 encephalitis infection in mice and survivors/total was reported at a dose 40 mg/kg; 7/20. In outline:
as §1

The test system of assay [10] is Mus musculus. As to the kind of experiment: Effect of oral treatment on HSV-2 encephalitis infection in mice and survivors/total was reported at a dose 20 mg/kg; 5/20. In outline:
as §1

Assay [11] deals with Mus musculus. As to the kind of experiment: Effect of oral treatment on HSV-2 encephalitis infection in mice and mean survival time was reported at a dose 40 mg/kg. In short, it runs like this:
as §1

Some results are limits rather than exact numbers.

As to `Nc1ncc2ncn(COC(CO)CO)c2n1`, the IC50 in assay [1] came out at 16 µM. The same measure, in the same setting: under `Nc1nc(=O)ccn1COC(CO)CO` stands > 100 µM; under `Nc1nc2c(ncn2COCCO)c(=O)[nH]1` [ACYCLOVIR], 0.5 µM.

For `Nc1nc2c(ncn2COC(CO)CO)c(=O)[nH]1` [GANCICLOVIR], the Survival in assay [2] stood at 8; in assay [3] it was 8; in assay [7], 5. For the same molecule, the Survival time worked out at 13.8 days in assay [4], 10.9 days in assay [5] and 9.9 days in assay [6]. Further, the IC50 in [1] worked out at 0.2 µM. On to `Nc1nc(N)c2ncn(COC(CO)CO)c2n1`, for which the Survival is on record as 4 in assay [8], 7 in [9] and 5 in assay [10]. The Survival time in assay [4] came to 10.9 days; in assay [5] it was 10.8 days; in assay [11] it was 11.5 days. Further, the IC50 in [1] is 3.3 µM. As to `Cc1cn(COC(CO)CO)c(=O)[nH]c1=O`, in assay [1], the IC50 was > 100 µM.

In the case of `O=c1[nH]c(=O)n(COC(CO)CO)cc1Br`, the IC50 in assay [1] was > 100 µM. The same measure, in the same setting: in the case of `Nc1ccn(COC(CO)CO)c(=O)n1` it was > 100 µM; in that of `O=c1ccn(COC(CO)CO)c(=O)[nH]1`, > 100 µM. On the same count and under the same terms, under `O=c1[nH]c(=O)n(COC(CO)CO)cc1F` stands > 100 µM; under `Nc1nc(S)c2ncn(COC(CO)CO)c2n1`, 9 µM. Consider `Nc1nc(=O)n(COC(CO)CO)cc1F`, for which, in assay [1], the IC50 is > 100 µM. On the same count and under the same terms, in the case of `Nc1ncnc2c1ncn2COC(CO)CO` it was > 100 µM.
